Source: ChEMBL document CHEMBL1949657, “Chemical modification of the multitarget neuroprotective compound fisetin” (J Med Chem, 2012)
pEC50: −log10 of the molar value. Active and inactive are the calls of the source.

Columns and labels:
[1] = tested on: HT-22; experiment: Neuroprotective activity against glutamate-induced GSH loss in mouse HT22 cells assessed as intracellular GSH level at 1 to 10 uM after 24 hrs; type: functional, cell-based
Outline: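 HT22 cells given derivatives (1–10 μM) with 5 mM glutamate. After 24 h, cell extracts analysed for total intracellular GSH by chemical assay. Fisetin 10 μM as positive control. Tested twice; positives tested a third time.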

[2] = tested on: PC-12; experiment: Neurotrophic activity in rat PC12 cells assessed as neurite outgrowth at 1 to 10 uM after 24 hrs; type: functional, cell-based
Outline: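 PC12 cells in N2 medium given derivatives (1–10 μM) for 24 h, fisetin 10 μM as positive control. 100 cells counted in each of three fields. A cell scored positive with ≥1 neurite longer than one cell-body diameter. Tested twice; positives tested a third time.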

[3] = Antioxidant activity against ABTS radical assessed as trolox equivalent after 4 mins by TEAC assay; type: functional
Outline: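 ABTS radical cation formed overnight with potassium persulfate and diluted to OD ~0.7 at 734 nm, then mixed with derivative in ethanol. Loss of A734 followed over 4 min. TEAC = slope of % absorbance inhibition vs concentration divided by the slope for Trolox.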

[4] = tested on: N9; experiment: Antiinflammatory activity in mouse N9 cells assessed as reduction of LPS-induced microglial activation at 1 to 10 uM measured as nitrite level after 24 hrs by Griess reagent-based assay; type: functional; set-up: scale not given: the % may be the effect or the level left
Outline: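 N9 microglia in DME with 7.5% DFCS, given 10 μg/ml LPS alone or with derivatives (1–10 μM) for 24 h. Medium spun to remove floating cells, then nitrite measured with Griess reagent, 10 min at room temperature, absorbance 550 nm. Fisetin 10 μM as positive control. Tested twice; positives tested a third time.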

[5] = tested on: HT-22; experiment: Neuroprotective activity in mouse HT22 cells assessed as reduction in IAA-induced ischemia after 24 hrs by MTT assay; type: functional, cell-based; settings: for pEC50: Mus musculus, HT-22, 24 h, read-out: EC50; for EC50: ht-22
Outline: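 HT22 cells seeded at 5×10^3/well. Next day switched to DMEM + 7.5% DFCS with 20 μM IAA ± derivative doses for 2 h, then IAA-free medium with derivative for 20 h. MTT 2.5 μg/ml for 4 h at 37 °C, solubilised in DMF/SDS pH 4.7, A570 read. Controls for compound toxicity and assay interference. EC50 from dose series; tested twice, third time if EC50 < 1 μM.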

[6] = tested on: HT-22; experiment: Induction of Nrf2 expression in mouse HT22 cells from 1 to 4 hrs by immunoblotting; type: functional, cell-based
Outline: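 Nuclear extracts taken from untreated and derivative-treated cells at 1, 2 and 4 h. Equal protein run on 10% SDS-PAGE, blotted to nitrocellulose (Ponceau-S loading check). Probed with anti-Nrf2 (1/1000) and anti-β-actin, HRP secondary, chemiluminescence. Tested twice; positives tested a third time.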

Row | Structure (SMILES) | Activity [1] | Activity [2] | Activity [3] | Activity [4] | pEC50 [5] | EC50 [5] | Activity [6]
1 | CN(C)c1ccc(-c2cc(=O)c3ccc4ccccc4c3o2)cc1 | inactive | inactive | 0.24 equiv | 35% | 6.60 | – | –
2 | COc1cc(-c2oc3c(ccc4ccccc43)c(=O)c2O)ccc1OCc1ccccc1 | inactive | Active | 0 equiv | 88% | 7.10 | – | –
3 | COc1cc(-c2oc3cc(C)c(C)cc3c(=O)c2O)ccc1OCc1ccccc1 | inactive | inactive | 0.27 equiv | 14% | 6.77 | – | –
4 | O=c1c(O)c(-c2ccc(O)c(O)c2)oc2ccc3ccccc3c12 | inactive | Active | 1.26 equiv | 87% | 6.60 | – | –
5 | CCOc1ccc(/C=C/C(=O)c2ccc3ccccc3c2O)cc1OCC | inactive | inactive | 0.12 equiv | 5% | – | Not Active | –
6 | COc1cc(-c2cc(=O)c3cc(C)c(C)cc3o2)ccc1OCc1ccccc1 | inactive | inactive | 0.09 equiv | 83% | 6.30 | – | –
7 | CCOc1ccc(-c2cc(=O)c3cc(C)c(C)cc3o2)cc1OCC | inactive | inactive | 0.15 equiv | 2% | – | Not Active | –
8 | COc1cc(-c2cc(OC)c3ccccc3n2)ccc1O | inactive | inactive | 0.15 equiv | 90% | 6.30 | – | –
9 | O=c1c(O)c(-c2ccc(N3CCCC3)cc2)oc2c1ccc1ccccc12 | inactive | Active | 1.44 equiv | 26% | 7.15 | – | –
10 | COc1cc(-c2ccccc2)nc2ccccc12 | inactive | inactive | 0.12 equiv | 6% | 6.12 | – | –
11 | CC(C)Oc1cc(-c2ccc(N3CCCC3)cc2)nc2ccccc12 | inactive | inactive | 0.27 equiv | 67% | 6.30 | – | –
12 | Cc1cc(O)c(C(=O)/C=C/c2ccc(O)c(O)c2)cc1C | Active | Active | 2.7 equiv | 94% | 7.30 | – | Active
13 | Cc1cc2oc(-c3ccc(N4CCCC4)cc3)cc(=O)c2cc1C | inactive | inactive | 0.12 equiv | 2% | < 6.30 | – | –
14 | COc1cc(/C=C/C(=O)c2ccc3ccccc3c2O)ccc1OCc1ccccc1 | inactive | inactive | 0.15 equiv | 9% | 6.30 | – | –
15 | Cc1cc2oc(-c3ccc(O)c(O)c3)cc(=O)c2cc1C | inactive | inactive | 0.27 equiv | 93% | 6.60 | – | –
16 | CC(C)Oc1cc(-c2ccc(O)cc2O)nc2ccccc12 | inactive | inactive | 0.27 equiv | 64% | 6.68 | – | –
17 | O=c1cc(-c2ccc(N3CCCC3)cc2)oc2c1ccc1ccccc12 | inactive | inactive | 0.03 equiv | 23% | 6.70 | – | –
18 | COc1cc(-c2ccc(N(C)C)cc2)nc2ccccc12 | inactive | inactive | 0.06 equiv | 62% | 7.22 | – | –
19 | COc1cc(-c2cc(=O)c3ccc4ccccc4c3o2)ccc1O | inactive | inactive | 0.2 equiv | 19% | 7.40 | – | –
20 | CC(C)Oc1cc(-c2ccc(N(C)C)cc2)nc2ccccc12 | inactive | inactive | 0.15 equiv | 71% | 7.30 | – | –
21 | COc1cc(-c2oc3c(ccc4ccccc43)c(=O)c2O)ccc1O | inactive | Active | 0.63 equiv | 78% | < 6.30 | – | –

Row | Structure (SMILES) | Activity [1] | Activity [2] | Activity [3] | Activity [4] | pEC50 [5] | EC50 [5] | Activity [6]
22 | COc1cc(-c2ccc(O)cc2)nc2ccccc12 | inactive | inactive | 0.81 equiv | 4% | – | Not Active | –
23 | Cc1cc2oc(-c3ccc(O)c(O)c3)c(O)c(=O)c2cc1C | inactive | inactive | 1.89 equiv | 82% | 6.30 | – | –
24 | COc1cc(-c2ccc([N+](=O)[O-])c(O)c2)nc2ccccc12 | inactive | inactive | 0.18 equiv | 25% | – | Not Active | –
25 | CCOc1cc(-c2ccc(O)c(O)c2)nc2ccccc12 | Active | Active | 0.9 equiv | 90% | 7.70 | – | –
26 | CCOc1ccc(-c2oc3cc(C)c(C)cc3c(=O)c2O)cc1OCC | inactive | inactive | 0.84 equiv | 11% | 6.30 | – | –
27 | Cc1cc2oc(-c3ccc(N(C)C)cc3)cc(=O)c2cc1C | inactive | inactive | 0 equiv | 8% | < 6.30 | – | –
28 | COc1cc(-c2ccc(N3CCCC3)cc2)nc2ccccc12 | inactive | inactive | 0.27 equiv | 67% | – | Not Active | –
29 | CCOc1ccc(/C=C/C(=O)c2cc(C)c(C)cc2O)cc1OCC | inactive | inactive | 0.09 equiv | 56% | – | Not Active | –
30 | CCOc1ccc(-c2cc(OC)c3ccccc3n2)cc1OCC | inactive | inactive | 0.12 equiv | 76% | – | Not Active | –
31 | COc1cc(-c2ccc(O)cc2O)nc2ccccc12 | inactive | inactive | 0.05 equiv | 84% | < 6.30 | – | –
32 | Cc1cc(O)c(C(=O)/C=C/c2ccc(O)cc2O)cc1C | inactive | Active | 0.93 equiv | 53% | 7.30 | – | –
33 | CCOc1ccc(-c2oc3c(ccc4ccccc43)c(=O)c2O)cc1OCC | inactive | inactive | 0.15 equiv | 13% | 6.52 | – | –
34 | COc1ccc(/C=C/C(=O)c2cc(C)c(C)cc2O)cc1O | inactive | inactive | 0.12 equiv | 56% | 6.70 | – | –
35 | CC(C)Oc1cc(-c2ccc(O)c(O)c2)nc2ccccc12 | Active | Active | 0.18 equiv | 80% | 7.70 | – | –
36 | COc1ccc(-c2cc(OC)c3ccccc3n2)cc1O | inactive | inactive | 0.24 equiv | 69% | – | Not Active | –
37 | Cc1cc2oc(-c3ccc(O)cc3O)cc(=O)c2cc1C | inactive | inactive | 0.15 equiv | 5% | < 6.30 | – | –
38 | O=c1cc(-c2ccc(O)c(O)c2)oc2c1ccc1ccccc12 | inactive | Active | 0.18 equiv | 55% | 7.10 | – | –
39 | O=c1c(O)c(-c2ccc(O)c(O)c2)oc2c1ccc1ccccc12 | inactive | Active | 2.4 equiv | 91% | 7.05 | – | –
40 | Cc1cc2oc(-c3ccc(O)cc3O)c(O)c(=O)c2cc1C | inactive | inactive | 1.56 equiv | 0% | < 6.30 | – | –
41 | CCOc1ccc(-c2cc(=O)c3ccc4ccccc4c3o2)cc1OCC | inactive | inactive | 0.2 equiv | 2% | – | Not Active | –
